Each compound was assayed against T1, Galactofuranosyltransferase GlfT2 (Mycobacterium tuberculosis) (UniProt O53585) (assay: Inhibition of Mycobacterium tuberculosis GIFT2 at 4 mM at pH7.6 by spectrophotometric assay).
T1 sequence (whole entry): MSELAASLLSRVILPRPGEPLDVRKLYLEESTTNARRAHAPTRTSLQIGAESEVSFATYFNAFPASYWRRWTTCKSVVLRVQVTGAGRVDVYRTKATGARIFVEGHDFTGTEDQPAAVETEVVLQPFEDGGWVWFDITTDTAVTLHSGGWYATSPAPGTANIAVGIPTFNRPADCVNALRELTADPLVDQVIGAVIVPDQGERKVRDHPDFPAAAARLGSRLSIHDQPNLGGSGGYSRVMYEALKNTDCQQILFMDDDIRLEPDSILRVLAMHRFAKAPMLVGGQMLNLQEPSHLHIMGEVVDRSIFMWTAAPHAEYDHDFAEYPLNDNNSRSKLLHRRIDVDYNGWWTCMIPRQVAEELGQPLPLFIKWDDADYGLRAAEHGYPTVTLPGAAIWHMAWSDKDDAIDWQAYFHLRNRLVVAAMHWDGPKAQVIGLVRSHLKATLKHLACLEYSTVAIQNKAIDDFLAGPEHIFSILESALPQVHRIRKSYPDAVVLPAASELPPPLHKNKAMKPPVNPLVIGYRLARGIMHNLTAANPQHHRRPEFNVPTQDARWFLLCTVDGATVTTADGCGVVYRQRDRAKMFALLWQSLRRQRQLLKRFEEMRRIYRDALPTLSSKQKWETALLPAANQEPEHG
Outline: (§1)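 Coupled PK/LDH spectrophotometric assay of GlfT2. Mix contained 100 mM MOPS pH 7.6, 50 mM KCl, 20 mM MgCl2, 1.1 mM NADH, 3.5 mM PEP, 3.75 U PK and 16.8 U LDH, with β-D-Galf-(1→5)-β-D-Galf-(1→6)-β-D-Galf-octyl as acceptor. Diluted GlfT2 was added to start the reaction at 37 °C, with A340 read every 10–15 s. Closest duplicate velocities were blank-corrected and expressed as % of mean control.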
For NC(=O)CC[C@H](NC(=O)C[C@H]1O[C@H](CO)[C@H](O)[C@H](O)[C@H]1O)C(=O)NC[C@H]1O[C@@H](N2CCC(=O)NC2=O)[C@H](O)[C@@H]1O, the inhibition was less than 10%.
In the case of O=C1CCN([C@@H]2O[C@H](CNC(=O)[C@H](Cc3c[nH]c4ccccc34)NC(=O)C[C@H]3O[C@H](CO)[C@H](O)[C@H](O)[C@H]3O)[C@@H](O)[C@H]2O)C(=O)N1, the inhibition is reported as 53%.
NC(=O)CC[C@H](NC(=O)C[C@H]1O[C@H](CO)[C@H](O)[C@H](O)[C@H]1O)C(=O)NC[C@H]1O[C@@H](n2ccc(=O)[nH]c2=O)[C@H](O)[C@@H]1O was tested, and the inhibition was less than 10%.
O=C(C[C@H]1O[C@H](CO)[C@H](O)[C@H](O)[C@H]1O)N[C@@H](Cc1cnc[nH]1)C(=O)NC[C@H]1O[C@@H](n2ccc(=O)[nH]c2=O)[C@H](O)[C@@H]1O was tested, and the inhibition was 79%.
O=C1CCN([C@@H]2O[C@H](CNC(=O)[C@H](Cc3cnc[nH]3)NC(=O)C[C@H]3O[C@H](CO)[C@H](O)[C@H](O)[C@H]3O)[C@@H](O)[C@H]2O)C(=O)N1 gave an inhibition of 18%.
In the case of O=C(C[C@H]1O[C@H](CO)[C@H](O)[C@H](O)[C@H]1O)N[C@@H](Cc1c[nH]c2ccccc12)C(=O)NC[C@H]1O[C@@H](n2ccc(=O)[nH]c2=O)[C@H](O)[C@@H]1O, the inhibition is reported as 75%.

These compounds were tested against T2, Galactofuranosyltransferase GlfT2 (Mycobacterium tuberculosis, UniProt O53585) (assay: Inhibition of Mycobacterium tuberculosis GIFT2 at pH7.6 by spectrophotometric assay).
T2 sequence (O53585 whole entry): T1 sequence (whole entry)
O=C(C[C@H]1O[C@H](CO)[C@H](O)[C@H](O)[C@H]1O)N[C@@H](Cc1cnc[nH]1)C(=O)NC[C@H]1O[C@@H](n2ccc(=O)[nH]c2=O)[C@H](O)[C@@H]1O showed an IC50 of 332 µM.

Each compound was assayed against T1, Galactofuranosyltransferase GlfT2 (Mycobacterium tuberculosis) (assay: Inhibition of Mycobacterium tuberculosis GIFT2 at 2 mM at pH7.6 by spectrophotometric assay).
Outline: as §1
For O=C1CCN([C@@H]2O[C@H](CNC(=O)[C@H](Cc3cnc[nH]3)NC(=O)C[C@H]3O[C@@H](CO)[C@H](O)[C@H]3O)[C@@H](O)[C@H]2O)C(=O)N1, the inhibition was less than 10%.
Compound O=C1CCN([C@@H]2O[C@H](CNC(=O)[C@H](Cc3c[nH]c4ccccc34)NC(=O)C[C@H]3O[C@@H](CO)[C@H](O)[C@H]3O)[C@@H](O)[C@H]2O)C(=O)N1 has an inhibition of less than 10%.
With O=C(C[C@H]1O[C@@H](CO)[C@H](O)[C@H]1O)N[C@@H](Cc1cnc[nH]1)C(=O)NC[C@H]1O[C@@H](n2ccc(=O)[nH]c2=O)[C@H](O)[C@@H]1O the inhibition was 37%.
In the case of O=C(C[C@@H]1O[C@@H](CO)[C@H](O)[C@H]1O)N[C@@H](Cc1cnc[nH]1)C(=O)NC[C@H]1O[C@@H](n2ccc(=O)[nH]c2=O)[C@H](O)[C@@H]1O, the inhibition is reported as 14%.
O=C1CCN([C@@H]2O[C@H](CNC(=O)[C@H](Cc3c[nH]c4ccccc34)NC(=O)C[C@@H]3O[C@@H](CO)[C@H](O)[C@H]3O)[C@@H](O)[C@H]2O)C(=O)N1 gave an inhibition of less than 10%.
In the case of O=C(C[C@H]1O[C@@H](CO)[C@H](O)[C@H]1O)N[C@@H](Cc1c[nH]c2ccccc12)C(=O)NC[C@H]1O[C@@H](n2ccc(=O)[nH]c2=O)[C@H](O)[C@@H]1O, the inhibition is reported as 30%.
For O=C1CCN([C@@H]2O[C@H](CNC(=O)[C@H](Cc3cnc[nH]3)NC(=O)C[C@@H]3O[C@@H](CO)[C@H](O)[C@H]3O)[C@@H](O)[C@H]2O)C(=O)N1, the inhibition was less than 10%.
O=C(C[C@@H]1O[C@@H](CO)[C@H](O)[C@H]1O)N[C@@H](Cc1c[nH]c2ccccc12)C(=O)NC[C@H]1O[C@@H](n2ccc(=O)[nH]c2=O)[C@H](O)[C@@H]1O gave an inhibition of less than 10%.

— ChEMBL document CHEMBL1641436, “Synthesis of sugar-amino acid-nucleosides as potential glycosyltransferase inhibitors” (Bioorg Med Chem, 2011)
